One test has as its system A549. The experiment in a line: Antiproliferative activity against human A549 cells after 72 hrs by MTT assay. It counts as functional, cell-based. To be noted: A549, 72 h. Summed up:
(§1)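 Human tumour cells were exposed to the compound for 72 h, and growth was read by standard MTT assay. IC50 is the concentration giving 50% inhibition, taken as the average of three parallel experiments.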

A further test deals with HT-1080. Put plainly: Antiproliferative activity against human HT1080 cells after 72 hrs by MTT assay. The format is functional, cell-based. To be noted: HT-1080, 72 h. Summed up: as §1
The subject of test [1] is SGC-7901. Put plainly: Antiproliferative activity against human SGC7901 cells after 72 hrs by MTT assay. The settings on record: SGC-7901, 72 h. It counts as functional, cell-based. In outline:
as §1
(Formazan colour is commonly taken as a measure of viable cells.)

The subject of another test is L929. The experiment in a line: Cytotoxicity against mouse L929 cells after 72 hrs by MTT assay. It counts as cell-based. To be noted: L929, 72 h.
Test [2] is described as follows: (§2) Inhibition of porcine brain tubulin polymerization preincubated for 1 min followed by GTP addition measured at 1 min time interval for 90 mins by fluorescence assay. Details: species or system Sus scrofa. In outline: (§3)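 Run with a commercial tubulin polymerization kit following the manufacturer's protocol. Tubulin was pre-incubated for 1 min with compound (2.5, 5, 10 or 20 µM) or DMSO vehicle, then GTP was added to start polymerization. Reactions were monitored at 37 °C.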

The species entered for test [3] is Sus scrofa. The description is as §2. Summed up: as §3
Another test concerns the target Tubulin (Homo sapiens) (UniProt P68371+Q9H4B7+P0DPH7+P68366+Q13509+Q71U36+P04350+Q3ZCM7+P07437+P68363+Q9BQE3+Q6PEY2+Q13885+Q9BVA1+Q9BUF5). Put plainly: Inhibition of tubulin polymerization in human SGC7901 cells assessed as disruption of microtubule formation at 2 times antiproliferative IC50 after 24 hrs by DAPI staining based immunofluorescence microscopic method. It counts as cell-based. Summed up:
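SGC-7901 cells were treated for 24 h at 2-fold their antiproliferative IC50. Cells were stained with anti-α-tubulin-FITC antibody and then DAPI for DNA, and the microtubule network was examined by confocal microscopy.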

Test [4] has as its system SGC-7901. The experiment in a line: Cell cycle arrest in human SGC7901 cells assessed as accumulation at G2/M phase at 27 to 108 nM after 24 hrs by propidium iodide staining based flow cytometry (reference value: 15%). It counts as functional.
Test [5] concerns SGC-7901. Put plainly: Cell cycle arrest in human SGC7901 cells assessed as accumulation at G2/M phase after 24 hrs by propidium iodide staining based flow cytometry. The format is functional. In outline: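 SGC-7901 cells were treated for 24 h with a vehicle control run in parallel. Cell-cycle phase distribution was obtained by flow cytometry, with G2/M accumulation as the read-out.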
On the technique in general: A flow cytometer gives signals particle by particle.

The species entered for test [6] is Sus scrofa. The experiment in a line: Inhibition of porcine brain tubulin polymerization at 5 uM preincubated for 1 min followed by GTP addition measured at 1 min time interval for 90 mins by fluorescence assay. Summed up: as §3
The species named for test [7] is Sus scrofa. The experiment in a line: Inhibition of porcine brain tubulin polymerization at 2.5 uM preincubated for 1 min followed by GTP addition measured at 1 min time interval for 90 mins by fluorescence assay. In outline: as §3

The source made the active and inactive calls. No cut-off for these calls is given here.

For `COc1cc(C(=O)c2cnn(-c3cc(C)cc(C)c3)c2N)cc(OC)c1OC`, the IC50 in the test on A549, with HT-1080 and with SGC-7901 [1] was greater than 30 µM in each case.

As to `CCc1ccc(-n2ncc(C(=O)c3cc(OC)c(OC)c(OC)c3)c2N)cc1`, the IC50 in the test with A549, in the test on HT-1080 and in the test on SGC-7901 [1] was greater than 30 µM each time.

As for `COc1cc(C(=O)c2cnn(-c3ccc(Cl)cc3)c2N)cc(OC)c1OC`, the IC50 with A549, with HT-1080 and in the test with SGC-7901 [1] was greater than 30 µM throughout.

`COc1cc(C(=O)c2cnn(-c3ccc(C)cc3)c2)cc(OC)c1OC`: the IC50 came to 0.11 µM in the test with A549; 0.16 µM in the test with HT-1080; 0.054 µM in the test on SGC-7901 [1]; 65.7 µM in the test on L929; 9.17 µM in test [2]. Moreover, in the test listed under Sus scrofa [3], the inhibition result is “Dose-dependent effect”. Moreover, at Tubulin (Homo sapiens), the inhibition result was “Active”. The Activity result was “<=68%” in the test with SGC-7901 [4] and “Dose-dependent effect” with SGC-7901 [5].

For the molecule `COc1ccc(-n2ncc(C(=O)c3cc(OC)c(OC)c(OC)c3)c2N)cc1`, the IC50 in the test with A549, in the test with HT-1080 and in the test with SGC-7901 [1] was greater than 30 µM each time.

For the molecule `COc1cc(C(=O)c2cnn(-c3ccccc3Br)c2N)cc(OC)c1OC`, the IC50 with A549, with HT-1080 and in the test with SGC-7901 [1] was greater than 30 µM in each case.

As for `CC(=O)O[C@H]1C(=O)[C@@]2(C)[C@H]([C@H](OC(=O)c3ccccc3)[C@]3(O)C[C@H](OC(=O)[C@H](O)[C@@H](NC(=O)c4ccccc4)c4ccccc4)C(C)=C1C3(C)C)[C@]1(OC(C)=O)CO[C@@H]1C[C@@H]2O`, the inhibition result in the test listed under Sus scrofa [6] was “inactive”.

Regarding `COc1cc(C(=O)c2cnn(-c3cccc(Cl)c3C)c2)cc(OC)c1OC`, the IC50 in the test on A549, in the test with HT-1080 and in the test with SGC-7901 [1] was greater than 30 µM throughout.

Turning to `COc1cc(C(=O)c2cnn(-c3cccc(Cl)c3C)c2N)cc(OC)c1OC`, the IC50 in the test with A549, in the test with HT-1080 and in the test on SGC-7901 [1] was greater than 30 µM throughout.

With `COc1cc(C(=O)c2cnn(-c3cc(C)cc(C)c3)c2)cc(OC)c1OC`, the half-maximal inhibitory concentration (IC50) worked out at 2.3 µM with A549, 1.6 µM with HT-1080 and 1.9 µM with SGC-7901 [1].

In the case of `COc1cc(C(=O)c2cnn(-c3cccc(Br)c3)c2N)cc(OC)c1OC`, the IC50 with A549, in the test with HT-1080 and in the test on SGC-7901 [1] was greater than 30 µM throughout.

For the molecule `COc1cc(C(=O)c2cnn(-c3ccc(Cl)cc3)c2)cc(OC)c1OC`, the IC50 in the test with A549, in the test with HT-1080 and in the test on SGC-7901 [1] was greater than 30 µM throughout.

`COc1cc(C(=O)c2cnn(-c3cc(C)ccc3C)c2)cc(OC)c1OC`: the IC50 with A549 is 2.6 µM; in the test with HT-1080, 12.9 µM; in the test on SGC-7901 [1], 3.7 µM.

On to `COc1cc(C(=O)c2csc(-c3ccccc3)n2)cc(OC)c1OC`, for which the IC50 was determined as 0.032 µM in the test with A549, 0.027 µM in the test on HT-1080, 0.023 µM in the test on SGC-7901 [1] and 21 µM in the test with L929. The inhibition entry in the test listed under Sus scrofa [7] and on Tubulin (Homo sapiens) was “Active” each time.

As for `COc1cc(C(=O)c2cnn(-c3ccccc3)c2N)cc(OC)c1OC`, the values for the IC50 with A549, with HT-1080 and with SGC-7901 [1] were 11.3 µM, 5 µM and 24.7 µM, respectively.

For `COc1cc(C(=O)c2cnn(-c3ccc(C)cc3)c2N)cc(OC)c1OC`, the figures for the IC50 in the test on A549, in the test with HT-1080 and in the test on SGC-7901 [1] were 20.6 µM, greater than 30 µM and 29.6 µM, respectively.

Regarding `COc1cc(C(=O)c2cnn(-c3ccccc3C)c2)cc(OC)c1OC`, the IC50 with A549, in the test with HT-1080 and in the test with SGC-7901 [1] was greater than 30 µM each time.

Consider `COc1cc(C(=O)c2cnn(-c3cc(C)ccc3C)c2N)cc(OC)c1OC`, for which the IC50 with A549, with HT-1080 and in the test with SGC-7901 [1] was greater than 30 µM each time.

Consider `COc1cc(C(=O)c2cnn(-c3ccc(F)cc3)c2N)cc(OC)c1OC`, for which the IC50 with A549, in the test on HT-1080 and with SGC-7901 [1] was greater than 30 µM throughout.

For `COc1cc(C(=O)c2cnn(-c3ccc(C(C)C)cc3)c2)cc(OC)c1OC`, the IC50 is greater than 30 µM in the test with A549, 17 µM in the test with HT-1080 and greater than 30 µM with SGC-7901 [1].

For the molecule `COc1cc(C(=O)c2cnn(-c3ccc(C)cc3C)c2N)cc(OC)c1OC`, the IC50 with A549, in the test on HT-1080 and with SGC-7901 [1] was greater than 30 µM throughout.

As for `COc1cc(C(=O)c2cnn(-c3cccc(Cl)c3)c2N)cc(OC)c1OC`, the IC50 in the test on A549, in the test with HT-1080 and in the test on SGC-7901 [1] was greater than 30 µM in each case.

On to `COc1cc(C(=O)c2cnn(-c3ccccc3Cl)c2)cc(OC)c1OC`, for which the IC50 with A549, with HT-1080 and in the test on SGC-7901 [1] was greater than 30 µM in each case.

For the molecule `COc1cc(C(=O)c2cnn(-c3ccc(C(C)C)cc3)c2N)cc(OC)c1OC`, the IC50 in the test on A549, in the test with HT-1080 and with SGC-7901 [1] was greater than 30 µM each time.

`COc1cc(/C(=N\O)c2cnn(-c3ccc(C)cc3)c2)cc(OC)c1OC` (mixture of isomers): the IC50 was determined as 0.14 µM with A549, 0.09 µM with HT-1080, 0.071 µM in the test with SGC-7901 [1] and 96.2 µM in the test with L929.

Regarding `COc1cc(C(=O)c2cnn(-c3ccccc3Cl)c2N)cc(OC)c1OC`, the IC50 in the test with A549, in the test on HT-1080 and in the test with SGC-7901 [1] was greater than 30 µM throughout.

Turning to `COc1cc(C(=O)c2cnn(-c3ccccc3Br)c2)cc(OC)c1OC`, the IC50 with A549, in the test on HT-1080 and in the test on SGC-7901 [1] was greater than 30 µM each time.

On to `COc1ccc(-n2cc(C(=O)c3cc(OC)c(OC)c(OC)c3)cn2)cc1`, for which the IC50 is 18.7 µM in the test with A549, greater than 30 µM with HT-1080 and 17.9 µM with SGC-7901 [1].

Consider `COc1cc(C(=O)c2cnn(-c3ccccc3C)c2N)cc(OC)c1OC`, for which the IC50 in the test on A549, with HT-1080 and in the test with SGC-7901 [1] was greater than 30 µM each time.

As to `COc1cc(C(=O)c2cnn(-c3ccc(F)cc3)c2)cc(OC)c1OC`, the IC50 in the test on A549 was found to be 14 µM; in the test on HT-1080, 2.8 µM; in the test on SGC-7901 [1] it was 6.5 µM.

In the case of `COc1cc(C(=O)c2cnn(-c3cccc(Br)c3)c2)cc(OC)c1OC`, the IC50 in the test on A549, in the test on HT-1080 and in the test on SGC-7901 [1] was greater than 30 µM in each case.

With `COc1cc(C(=O)c2cnn(-c3ccc(C)cc3C)c2)cc(OC)c1OC`, the IC50 with A549 was greater than 30 µM; with HT-1080, 22.6 µM; with SGC-7901 [1] it was greater than 30 µM.

For the molecule `COc1cc(C(=O)c2cnn(-c3cccc(Cl)c3)c2)cc(OC)c1OC`, the concentration for half-maximal inhibition (IC50) in the test on A549 was determined as 20.4 µM; in the test on HT-1080, 3.7 µM; in the test on SGC-7901 [1] it was 16.7 µM.

Turning to `CCc1ccc(-n2cc(C(=O)c3cc(OC)c(OC)c(OC)c3)cn2)cc1`, the IC50 worked out at 16.3 µM in the test with A549, 3.1 µM in the test on HT-1080 and 7.8 µM in the test with SGC-7901 [1].

Turning to `COc1cc(C(=O)c2cnn(-c3ccccc3)c2)cc(OC)c1OC`, the IC50 in the test with A549 is 8.6 µM; in the test with HT-1080 it was 19.4 µM; in the test with SGC-7901 [1] it was greater than 30 µM.

In general, IC50 refers to the concentration needed to halve the response being measured.

The record behind these values is ChEMBL document CHEMBL4270543, “Synthesis and biological evaluation of (1-aryl-1H-pyrazol-4-yl) (3,4,5-trimethoxyphenyl)methanone derivatives as tubulin inhibitors” (Eur J Med Chem, 2018).
